Experimental data from ChEMBL document CHEMBL4715736, “Identification of anticancer agents based on the thieno[2,3-b]pyridine and 1H-pyrazole molecular scaffolds” (2016).

Tests used:
Type in all cases: functional
CCRF-CEM [1] = experiment: Growth inhibition of human CCRF-CEM cells assessed as cell growth at 0.01 uM incubated for 48 hrs by sulforhodamine B assay relative to control; conditions: read-out: Activity
Procedure, shortened: (§1)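 NCI Developmental Therapeutics Program NCI60 panel. Compounds that were active in the 10 µM one-dose screen went on to dose–response testing. Growth at each concentration is expressed relative to untreated control (100%). GI50 (concentration giving 50% of maximal inhibition of proliferation) and TGI (concentration giving total growth inhibition) were derived from the curves.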

K562 = experiment: Growth inhibition of human K562 cells assessed as cell growth at 0.01 uM incubated for 48 hrs by sulforhodamine B assay relative to control; conditions: read-out: Activity
NCI-H322M = experiment: Growth inhibition of human NCI-H322M cells assessed as cell growth at 0.01 uM incubated for 48 hrs by sulforhodamine B assay relative to control; conditions: read-out: Activity
NCI-H522 = experiment: Growth inhibition of human NCI-H522 cells assessed as cell growth at 0.01 uM incubated for 48 hrs by sulforhodamine B assay relative to control; conditions: read-out: Activity
COLO 205 = experiment: Growth inhibition of human COLO 205 cells assessed as cell growth at 0.01 uM incubated for 48 hrs by sulforhodamine B assay relative to control; conditions: read-out: Activity; procedure, shortened: as §1
HCC 2998 [2] = experiment: Growth inhibition of human HCC 2998 cells assessed as cell growth at 0.01 uM incubated for 48 hrs by sulforhodamine B assay relative to control; conditions: read-out: Activity; procedure, shortened: as §1
KM12 = experiment: Growth inhibition of human KM12 cells assessed as cell growth at 0.01 uM incubated for 48 hrs by sulforhodamine B assay relative to control; conditions: read-out: Activity
LOX IMVI = experiment: Growth inhibition of human LOX IMVI cells assessed as cell growth at 0.01 uM incubated for 48 hrs by sulforhodamine B assay relative to control; conditions: read-out: Activity
IGROV-1 = experiment: Growth inhibition of human IGROV-1 cells assessed as cell growth at 0.01 uM incubated for 48 hrs by sulforhodamine B assay relative to control; conditions: read-out: Activity
SN12C = experiment: Growth inhibition of human SN12C cells assessed as cell growth at 0.01 uM incubated for 48 hrs by sulforhodamine B assay relative to control; conditions: read-out: Activity
BT-549 = experiment: Growth inhibition of human BT-549 cells assessed as cell growth at 0.01 uM incubated for 48 hrs by sulforhodamine B assay relative to control; conditions: read-out: Activity
T47D [3] = experiment: Growth inhibition of human T47D cells assessed as cell growth at 0.01 uM incubated for 48 hrs by sulforhodamine B assay relative to control; conditions: read-out: Activity
SK-MEL-28 = experiment: Growth inhibition of human SK-MEL-28 cells assessed as cell growth at 0.1 uM incubated for 48 hrs by sulforhodamine B assay relative to control; conditions: read-out: Activity
CAKI-1 = experiment: Growth inhibition of human CAKI-1 cells assessed as cell growth at 0.1 uM incubated for 48 hrs by sulforhodamine B assay relative to control; conditions: read-out: Activity; procedure, shortened: as §1
DU-145 [4] = experiment: Growth inhibition of human DU-145 cells assessed as cell growth at 0.1 uM incubated for 48 hrs by sulforhodamine B assay relative to control; conditions: read-out: Activity; procedure, shortened: as §1
MCF7 = experiment: Growth inhibition of human MCF7 cells assessed as cell growth at 0.1 uM incubated for 48 hrs by sulforhodamine B assay relative to control; conditions: read-out: Activity
MDA-MB-468 = experiment: Growth inhibition of human MDA-MB-468 cells assessed as cell growth at 0.1 uM incubated for 48 hrs by sulforhodamine B assay relative to control; conditions: read-out: Activity
CCRF-CEM [5] = experiment: Growth inhibition of human CCRF-CEM cells assessed as cell growth at 1 uM incubated for 48 hrs by sulforhodamine B assay relative to control; conditions: read-out: Activity; procedure, shortened: as §1
HOP-92 [6] = experiment: Growth inhibition of human HOP-92 cells assessed as cell growth at 1 uM incubated for 48 hrs by sulforhodamine B assay relative to control; conditions: read-out: Activity
SK-MEL-2 [7] = experiment: Growth inhibition of human SK-MEL-2 cells assessed as cell growth at 1 uM incubated for 48 hrs by sulforhodamine B assay relative to control; conditions: read-out: Activity
DU-145 [8] = experiment: Growth inhibition of human DU-145 cells assessed as cell growth at 1 uM incubated for 48 hrs by sulforhodamine B assay relative to control; conditions: read-out: Activity; procedure, shortened: as §1
SR = experiment: Growth inhibition of human SR cells assessed as cell growth at 100 uM incubated for 48 hrs by sulforhodamine B assay relative to control; conditions: read-out: Activity
HOP-62 = experiment: Growth inhibition of human HOP-62 cells assessed as cell growth at 100 uM incubated for 48 hrs by sulforhodamine B assay relative to control; conditions: read-out: Activity
HOP-92 [9] = experiment: Growth inhibition of human HOP-92 cells assessed as cell growth at 100 uM incubated for 48 hrs by sulforhodamine B assay relative to control; conditions: read-out: Activity
SF-268 = experiment: Growth inhibition of human SF-268 cells assessed as cell growth at 100 uM incubated for 48 hrs by sulforhodamine B assay relative to control; conditions: read-out: Activity
SK-MEL-2 [10] = experiment: Growth inhibition of human SK-MEL-2 cells assessed as cell growth at 100 uM incubated for 48 hrs by sulforhodamine B assay relative to control; conditions: read-out: Activity
RXF 393 = experiment: Growth inhibition of human RXF 393 cells assessed as cell growth at 100 uM incubated for 48 hrs by sulforhodamine B assay relative to control; conditions: read-out: Activity
Hs-578T = experiment: Growth inhibition of human Hs-578T cells assessed as cell growth at 100 uM incubated for 48 hrs by sulforhodamine B assay relative to control; conditions: read-out: Activity
NCI-H23 = experiment: Growth inhibition of human NCI-H23 cells incubated for 48 hrs by sulforhodamine B assay
Procedure, shortened: (§2)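 NCI60 panel at the NCI Developmental Therapeutics Program. Only compounds active in the 10 µM screen went to dose-response testing. GI50, the concentration giving 50% of maximal inhibition of proliferation, and TGI, the concentration giving total growth inhibition, were derived from the dose-response curves.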

HCC 2998 [11] = experiment: Growth inhibition of human HCC 2998 cells incubated for 48 hrs by sulforhodamine B assay; conditions: for CC50: read-out: LC50 (the source's name)
HT-29 = experiment: Growth inhibition of human HT-29 cells incubated for 48 hrs by sulforhodamine B assay; procedure, shortened: as §2
SW-620 = experiment: Growth inhibition of human SW-620 cells incubated for 48 hrs by sulforhodamine B assay
Procedure, shortened: (§3)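 NCI DTP 60-line human tumour panel. Dose-response curves were run only for ligands active in the initial 10 µM screen. GI50 (concentration giving 50% of maximal inhibition of proliferation) and TGI (concentration giving total growth inhibition) were derived from these curves.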

SNB-19 = experiment: Growth inhibition of human SNB-19 cells incubated for 48 hrs by sulforhodamine B assay; procedure, shortened: as §3
MDA-MB-435 = experiment: Growth inhibition of human MDA-MB-435 cells incubated for 48 hrs by sulforhodamine B assay; conditions: for CC50: read-out: LC50 (the source's name); procedure, shortened: as §2
T47D [12] = experiment: Growth inhibition of human T47D cells incubated for 48 hrs by sulforhodamine B assay; conditions: for CC50: read-out: LC50 (the source's name); procedure, shortened: as §3

SMILES: CN1CCc2nc3sc(C(N)=O)c(N)c3c(-c3cccs3)c2C1
- growth at 0.01 µM (CCRF-CEM [1]): 103%
- growth at 0.01 µM (K562): 96%
- growth at 0.01 µM (NCI-H322M): 96%
- growth at 0.01 µM (NCI-H522): 96%
- growth at 0.01 µM (COLO 205): 105%
- growth at 0.01 µM (HCC 2998 [2]): 94%
- growth at 0.01 µM (KM12): 103%
- growth at 0.01 µM (LOX IMVI): 97%
- growth at 0.01 µM (IGROV-1): 111%
- growth at 0.01 µM (SN12C): 98%
- growth at 0.01 µM (BT-549): 114%
- growth at 0.01 µM (T47D [3]): 97%
- growth at 0.1 µM (SK-MEL-28): 103%
- growth at 0.1 µM (CAKI-1): 82%
- growth at 0.1 µM (DU-145 [4]): 115%
- growth at 0.1 µM (MCF7): 107%
- growth at 0.1 µM (MDA-MB-468): 82%
- growth at 1 µM (CCRF-CEM [5]): 104%
- growth at 1 µM (HOP-92 [6]): 104%
- growth at 1 µM (SK-MEL-2 [7]): 108%
- growth at 1 µM (DU-145 [8]): 108%
- growth at 100 µM (SR): -19%
- growth at 100 µM (HOP-62): 2%
- growth at 100 µM (HOP-92 [9]): -1%
- growth at 100 µM (SF-268): 2%
- growth at 100 µM (SK-MEL-2 [10]): -45%
- growth at 100 µM (RXF 393): -46%
- growth at 100 µM (Hs-578T): -13%
- GI50 (NCI-H23): 2.87 µM
- LC50 (50% lethal concentration) (NCI-H23): > 100 µM
- TGI (NCI-H23): 12.6 µM
- GI50 (HCC 2998 [11]): 3.54 µM
- TGI (HCC 2998 [11]): 20.9 µM
- CC50 (HCC 2998 [11]): > 100 µM
- GI50 (HT-29): 3.11 µM
- LC50 (HT-29): > 100 µM
- TGI (HT-29): 70.9 µM
- GI50 (SW-620): 4.02 µM
- LC50 (concentration killing 50% of cells) (SW-620): > 100 µM
- TGI (SW-620): > 100 µM
- GI50 (SNB-19): 4.34 µM
- LC50 (SNB-19): > 100 µM
- TGI (SNB-19): > 100 µM
- GI50 (MDA-MB-435): 3.13 µM
- TGI (MDA-MB-435): > 100 µM
- CC50 (MDA-MB-435): > 100 µM
- GI50 (T47D [12]): 2.81 µM
- TGI (T47D [12]): > 100 µM
- CC50 (T47D [12]): > 100 µM

SMILES: CCc1ccccc1NC(=O)c1sc2nc3c(cc2c1N)C(=O)CCC3
- growth at 0.01 µM (CCRF-CEM [1]): 96%
- growth at 0.01 µM (K562): 104%
- growth at 0.01 µM (NCI-H322M): 97%
- growth at 0.01 µM (NCI-H522): 106%
- growth at 0.01 µM (COLO 205): 102%
- growth at 0.01 µM (HCC 2998 [2]): 100%
- growth at 0.01 µM (KM12): 100%
- growth at 0.01 µM (LOX IMVI): 97%
- growth at 0.01 µM (IGROV-1): 108%
- growth at 0.01 µM (SN12C): 94%
- growth at 0.01 µM (BT-549): 104%
- growth at 0.01 µM (T47D [3]): 99%
- growth at 0.1 µM (SK-MEL-28): 79%
- growth at 0.1 µM (CAKI-1): 90%
- growth at 0.1 µM (DU-145 [4]): 103%
- growth at 0.1 µM (MCF7): 83%
- growth at 0.1 µM (MDA-MB-468): 75%
- growth at 1 µM (CCRF-CEM [5]): 8%
- growth at 1 µM (HOP-92 [6]): 35%
- growth at 1 µM (SK-MEL-2 [7]): 31%
- growth at 1 µM (DU-145 [8]): 27%
- growth at 100 µM (SR): 2%
- growth at 100 µM (HOP-62): -22%
- growth at 100 µM (HOP-92 [9]): -6%
- growth at 100 µM (SF-268): 12%
- growth at 100 µM (SK-MEL-2 [10]): 7%
- growth at 100 µM (RXF 393): -41%
- growth at 100 µM (Hs-578T): 15%
- GI50 (HCC 2998 [11]): 1.43 µM
- TGI (HCC 2998 [11]): > 100 µM
- CC50 (HCC 2998 [11]): > 100 µM
- GI50 (HT-29): 0.372 µM
- LC50 (HT-29): > 100 µM
- TGI (HT-29): 29.5 µM
- GI50 (SW-620): 0.322 µM
- LC50 (concentration killing 50% of cells) (SW-620): > 100 µM
- TGI (SW-620): > 100 µM
- GI50 (SNB-19): 0.763 µM
- LC50 (SNB-19): > 100 µM
- TGI (SNB-19): > 100 µM
- GI50 (MDA-MB-435): 0.0464 µM
- TGI (MDA-MB-435): 0.225 µM
- CC50 (MDA-MB-435): > 100 µM
- GI50 (T47D [12]): 0.431 µM
- TGI (T47D [12]): ≥ 100 µM
- CC50 (T47D [12]): > 100 µM
